Screening data from PubChem BioAssay.
HTRA1 inhibitor – HTRA1 serine protease inhibitors, primary screen, biochemical, fluorescence polarization, HTS. 0.5% of 340,000 active. recombinant HTRA1, FP-rhodamine activity-based probe. inhibition, % at 5.96 µM; in the data active = inhibition above about 36%;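 also: 0% = enzyme with DMSO and 100% = wells lacking enzyme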
DAGLB inh – DAGLB lipase inhibitors, primary screen, biochemical, fluorescence, HTS | Diacylglycerol lipase-beta (Homo sapiens), Q8NCG7 | HEK293T DAGLB membrane lysate, EnzChek fluorogenic substrate | inhibition, % at 5.17 µM | 0.059% of 340,000 active; in the data active = inhibition above about 34%;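 also: 0% = enzyme with vehicle and 100% = wells lacking enzyme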
Target sequence (Q8NCG7 whole entry, looked up): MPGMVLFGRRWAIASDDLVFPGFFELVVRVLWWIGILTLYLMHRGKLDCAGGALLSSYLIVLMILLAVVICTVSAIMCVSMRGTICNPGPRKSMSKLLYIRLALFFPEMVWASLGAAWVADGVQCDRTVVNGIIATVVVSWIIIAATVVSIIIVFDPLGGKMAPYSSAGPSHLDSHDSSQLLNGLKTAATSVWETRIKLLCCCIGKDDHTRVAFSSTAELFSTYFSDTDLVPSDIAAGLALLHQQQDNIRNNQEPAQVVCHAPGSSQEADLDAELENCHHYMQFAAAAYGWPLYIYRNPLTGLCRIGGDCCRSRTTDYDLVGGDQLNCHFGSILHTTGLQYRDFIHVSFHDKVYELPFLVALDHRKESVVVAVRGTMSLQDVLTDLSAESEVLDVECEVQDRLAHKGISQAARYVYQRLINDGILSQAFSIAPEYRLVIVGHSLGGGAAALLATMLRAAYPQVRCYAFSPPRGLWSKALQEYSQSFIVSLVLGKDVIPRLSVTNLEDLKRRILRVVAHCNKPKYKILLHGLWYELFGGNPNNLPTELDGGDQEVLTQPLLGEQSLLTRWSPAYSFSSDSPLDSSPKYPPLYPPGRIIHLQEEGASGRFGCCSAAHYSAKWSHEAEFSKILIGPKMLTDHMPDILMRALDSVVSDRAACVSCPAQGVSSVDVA
mABHD4 FP – ABHD4 inhibitors, primary screen, biochemical, fluorescence polarization, mouse. (Lyso)-N-acylphosphatidylethanolamine lipase (Mus musculus), Q8VD66. purified mABHD4, FP-Rh probe fluorescence polarization. inhibition, % at 8.92 µM. 0.54% of 370,000 active;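 active = inhibition exceeding the mean over every tested compound plus 3 SD, cut at about 30% in these data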;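 also: 0% = plate median of compound wells and 100% = S159A mutant with DMSO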
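Assay system: mouse ABHD4 enzyme, wild type / Also added: fluorescent activity-based probe FP-Rh / Doses: single nominal dose of 8.92 µM, 0.89% DMSO final / Timing: 45 min compound pre-incubation plus 60 min probe step, 25 °C / Signal: FP readout, ex 525 nm / em 598 nm / Control set: S159A mutant/DMSO as 100%, compound-well median as 0%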
SIAE primary – human SIAE inhibitors, primary screen, biochemical, fluorescence polarization, FP-Rh probe, 1536-well HTS; SIAE FP-Rh probe binding; 0.69% of 370,000 active; AID 1053197, 2014; inhibition, % at 9.66 µM; Sialate O-acetylesterase (Homo sapiens), Q9HAT2;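 active = inhibition above a cutoff: mean of compounds within the control limits plus 3 SD of those, cut at about 17% in these data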;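 also: 0% = plate median of compound wells and 100% = probe without SIAE protein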
TCR CD3 inh – inhibitors of human TCR-CD3 interaction, primary screen, biochemical, fluorescence, TAMRA-labeled TCR probe; T-cell receptor (TCR); 0.37% of 360,000 active; inhibition, % at 9.4 µM; in the data active = inhibition above about 19%;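 also: recombinant mutant TCR 2C K166C tagged with TAMRA read by polarization; 0% = receptor in buffer alone and 100% = receptor with positive control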
SIAE inh conf – human SIAE inhibitors, retest, confirmation, biochemical, fluorescence polarization, FP-Rh probe, triplicate; shares compounds with SIAE primary; inhibition, % at 9.66 µM; SIAE FP-Rh activity-based probe; 13% of 2,300 active;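 active = mean inhibition of the replicates above the hit cutoff set in the primary screen, cut at about 17% in these data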;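 also: 0% = SIAE with DMSO and probe and 100% = probe without SIAE; inhibitors lower polarization as more probe stays unbound to SIAE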
* marks the source's active call; other numbers are inactive results; · = not tested or not shown; ! = repeats disagree. Only some compounds are listed: those with a hit (about 1.6% of all), similar ones and a draw of the others.

SMILES	HTRA1 inhibitor	DAGLB inh	mABHD4 FP	SIAE primary	TCR CD3 inh	SIAE inh conf
COc1cc(NC(=O)Nc2nc(C(N)CCc3ccccc3)cs2)cc(OC)c1OC (stereo not drawn)	·	·	16	33*	-12	22*
C[C@H](O)[C@@H]1C(=O)N2CCc3c([nH]c4c(-c5ccccc5)cccc34)[C@@H]2C[C@@H]1N(C)C(=O)/C=C/c1ccccc1	·	·	0	-6	5	·
COc1cccc(NC(=S)Nc2ccc(F)cc2)c1	1	-1	-5	6	1	·
CCOCCCNCC(=O)N1CCN(S(=O)(=O)c2ccc(C)cc2)CC1	6	0	-2	17*	-2	-1
COc1ccccc1C(=O)NNC(=O)c1ccc(C)cc1	6	-2	3	0	-4	·
O=C(NCCCN1CCOCC1)c1cc(-c2cccs2)on1	1	-1	-1	21*	2	6
COc1cc(/C=C2/C(=O)NN(c3cccc(C)c3)C2=O)cc([N+](=O)[O-])c1O	26	16	28	1	5	·
CN(CCOC(=O)c1cc2ccccc2o1)C1CN(Cc2cn(Cc3cccc(F)c3)nn2)S(=O)(=O)C1 (stereo not drawn)	·	·	-2	5	·	·
CCOC(=O)c1ccc(S(=O)(=O)NCC(c2ccc(N(C)C)cc2)c2c[nH]c3ccccc23)cc1 (stereo not drawn)	-8	0	-23	23*	0	1
COc1ccccc1C(=O)N/C(=C\c1cn(C)c2ccccc12)C(=O)N1CCOCC1	-3	1	1	21*	9	-31
COC(=O)C1CN(Cc2ccc(F)cc2)CCS(=O)(=O)N1Cc1cn(Cc2ccc(Cl)cc2)nn1 (stereo not drawn)	·	·	-4	0	·	·
O=C(O)c1cccc(N/N=C/c2ccc(F)c(F)c2)c1	4	6	12	2	-2	·
Nc1ccc(N2CCOCC2)c(S(=O)(=O)Nc2ccccc2Cl)c1	10	2	19	39*	19	2
O=Nc1c(O)[nH]c2ccc(F)cc12	15	-5	12	23*	-2	22*
O=C1c2ccccc2C(Nc2ccc3c(c2)OCO3)N1Cc1ccc2c(c1)OCO2 (stereo not drawn)	8	4	15	8	1	·
CN(c1ccc(NC(=O)Cc2cn(C)c3ccccc23)cc1)c1ccccn1	·	·	3	29*	-7	29*
Cc1ccc(NC(=O)c2ccc(S(=O)(=O)N(C)c3ccccc3)cc2)cc1S(=O)(=O)N1CCOCC1	-5	-1	0	18*	-4	11
O=C(OCc1cn(Cc2ccc(F)cc2)nn1)N1CCOCC1	·	·	3	-1	·	·
O=C(CCc1ccccc1)N[C@H]1[C@H](OC(=O)c2cnccn2)CCC[C@]12C(=O)N(Cc1ccccc1)c1ccccc12	·	·	-8	1	·	·
Fc1ccc(Cn2ccc3ccc(-c4ccc5ccn(Cc6ccc(F)cc6F)c5c4)cc32)c(F)c1	·	·	3	1	·	·
COc1ccc(-c2csc(CCN3N=C(C)CC3=O)n2)cc1	-14	5	2	38*	4	6
CCN(CC)S(=O)(=O)c1cc(Br)ccc1OC	7	-3	-5	18*	-5	1
O=C(N/N=C1/CC2CCC1C2)c1cc2ccccc2cc1O (stereo not drawn)	32	-6	29	19*	7	-8
CCOC(=O)c1c(C)[nH]c(C)c1S(=O)(=O)N1CCN(c2ccc(F)cc2)CC1	-4	-2	1	19*	-6	3
Cc1ccc(OCCn2cc(/C=N/NC(=O)c3ccncc3)c3ccccc32)cc1	-11	-1	-3	29*	-7	-1
SMILES	HTRA1 inhibitor	DAGLB inh	mABHD4 FP	SIAE primary	TCR CD3 inh	SIAE inh conf
CC(=O)Nc1sc2c(c1-c1nc3ccccc3s1)CCN(C(C)C)CC2	·	·	15	4	·	·
Oc1ccc(COCc2ccccc2)c2cccnc12	34	4	6	8	2	·
O=[N+]([O-])c1cc(/C=N/n2c(-c3cccnc3)n[nH]c2=S)ccc1Cl	-2	1	5	-5	-1	·
CCOc1ccc(C=Nn2c(-c3cccc(OC(C)C)c3)n[nH]c2=S)cc1	·	·	-6	1	·	·
CC(=O)N/C(=C\c1ccccc1)C(=O)OCC(=O)Nc1ccc(C)c(S(=O)(=O)N(C)C)c1	-10	-5	-6	21*	7	1
CC(=O)C1(C(=O)N2CCOCC2)CC(c2ccccc2C(F)(F)F)=NO1 (stereo not drawn)	·	·	1	-7	·	·
Cc1cc(NN=Cc2ccccn2)nc2c(C)cccc12	·	·	2	1	-3	·
CCOC(=O)C1=CCN(S(=O)(=O)c2ccc(Br)cc2)C1c1cccc(F)c1 (stereo not drawn)	·	·	-5	-4	2	·
CS(=O)(=O)N1CCC(c2noc(-c3ccc(C(F)(F)F)cc3)n2)CC1	-4	0	-2	28*	-1	-1
COc1ccc(-c2sc3ccccc3c2-c2ccc(OCCN(C)C)cc2)cc1	-7	1	22	14	7	·
CCOC(=O)c1[nH]c2ccc(Br)cc2c1NC(=O)CCN1CCN(C(=O)OCC)CC1	-6	-3	-7	18*	5	0
CCOc1ccc(NC(=O)c2cc3ccccc3cc2OC)cc1	-28	-11	-6	0	9	·
C[C@@H]1CCN(C2CC2)S(=O)(=O)c2c(cccc2N2CC[C@H](N(C)C)C2)O1	·	·	-6	-1	·	·
Cc1ccc(C)c(Cn2cnc3c(cnn3C(C)(C)C)c2=O)c1	-5	-7	-7	22*	2	-2
O=C(O)C1C2C=CC(C2)C1C(=O)NCCc1cccc(Cl)c1 (stereo not drawn)	2	-2	-2	22*	-8	-9
CCCN(CCC)CC(O)Cn1cc(/C=C/C(=O)c2ccccc2)c2ccccc21 (stereo not drawn)	-8	-2	5	18*	0	-6
Oc1ccc(Br)cc1/C=N/NC(=S)NCCc1ccccc1	22	9	-5	18*	9	10
COc1ccc(CN(CCN2CCOCC2)C(=O)c2ccc(F)cc2Cl)cc1OC	·	·	-4	-2	·	·
O=C1C(=Cc2ccco2)CCCC1=Cc1ccco1	22	-13	-1	4	11	·
Cc1ccc(O)c(NC(=O)CSc2ccc(Cl)cc2)c1	-29	0	-15	4	1	·
CC(C)[C@H](CO)NC(=O)[C@H]1O[C@@H](n2ccc(=O)[nH]c2=O)[C@H](O)[C@@H]1O	·	·	-3	70*	-3	55*
Cc1ccc(S(=O)(=O)N2CCN(C(=O)CCC(=O)NCc3ccc(F)cc3)CC2)cc1	0	-2	6	18*	-3	2
